Reference: ChEMBL document CHEMBL4017517, “Small Molecule Inhibitors Simultaneously Targeting Cancer Metabolism and Epigenetics: Discovery of Novel Nicotinamide Phosphoribosyltransferase (NAMPT) and Histone Deacetylase (HDAC) Dual Inhibitors” (J Med Chem, 2017)
Calls of active or inactive are those of the source. The rule behind the calls is not given here.

Tests used:
[1] = test system: HCT-116; assay: Cell cycle arrest in human HCT116 cells assessed as accumulation at G2 phase at 5 uM after 48 hrs by propidium iodide staining based flow cytometry (reference value: 5%); format: functional
[2] = Cmax in Sprague-Dawley rat at 2 mg/kg, ip; format: ADME, organism-based; parameters: dose 2 mg/kg, route intraperitoneal; details: in vivo
Outline: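 Sprague-Dawley rats given a single ip dose of 2 mg/kg. Plasma concentration–time profile used to derive terminal half-life, Cmax, plasma clearance and Vss.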

[3] = molecular target: T1, Protein deacetylase HDAC6 (Homo sapiens, UniProt Q9UBN7); assay: Inhibition of human recombinant HDAC6 expressed in Baculovirus infected Sf9 cells using Ac-Leu-Gly-Lys(Ac)-AMC as substrate preincubated for 5 mins followed by substrate addition measured after 30 mins by fluorescence assay
T1 sequence (Q9UBN7 whole entry): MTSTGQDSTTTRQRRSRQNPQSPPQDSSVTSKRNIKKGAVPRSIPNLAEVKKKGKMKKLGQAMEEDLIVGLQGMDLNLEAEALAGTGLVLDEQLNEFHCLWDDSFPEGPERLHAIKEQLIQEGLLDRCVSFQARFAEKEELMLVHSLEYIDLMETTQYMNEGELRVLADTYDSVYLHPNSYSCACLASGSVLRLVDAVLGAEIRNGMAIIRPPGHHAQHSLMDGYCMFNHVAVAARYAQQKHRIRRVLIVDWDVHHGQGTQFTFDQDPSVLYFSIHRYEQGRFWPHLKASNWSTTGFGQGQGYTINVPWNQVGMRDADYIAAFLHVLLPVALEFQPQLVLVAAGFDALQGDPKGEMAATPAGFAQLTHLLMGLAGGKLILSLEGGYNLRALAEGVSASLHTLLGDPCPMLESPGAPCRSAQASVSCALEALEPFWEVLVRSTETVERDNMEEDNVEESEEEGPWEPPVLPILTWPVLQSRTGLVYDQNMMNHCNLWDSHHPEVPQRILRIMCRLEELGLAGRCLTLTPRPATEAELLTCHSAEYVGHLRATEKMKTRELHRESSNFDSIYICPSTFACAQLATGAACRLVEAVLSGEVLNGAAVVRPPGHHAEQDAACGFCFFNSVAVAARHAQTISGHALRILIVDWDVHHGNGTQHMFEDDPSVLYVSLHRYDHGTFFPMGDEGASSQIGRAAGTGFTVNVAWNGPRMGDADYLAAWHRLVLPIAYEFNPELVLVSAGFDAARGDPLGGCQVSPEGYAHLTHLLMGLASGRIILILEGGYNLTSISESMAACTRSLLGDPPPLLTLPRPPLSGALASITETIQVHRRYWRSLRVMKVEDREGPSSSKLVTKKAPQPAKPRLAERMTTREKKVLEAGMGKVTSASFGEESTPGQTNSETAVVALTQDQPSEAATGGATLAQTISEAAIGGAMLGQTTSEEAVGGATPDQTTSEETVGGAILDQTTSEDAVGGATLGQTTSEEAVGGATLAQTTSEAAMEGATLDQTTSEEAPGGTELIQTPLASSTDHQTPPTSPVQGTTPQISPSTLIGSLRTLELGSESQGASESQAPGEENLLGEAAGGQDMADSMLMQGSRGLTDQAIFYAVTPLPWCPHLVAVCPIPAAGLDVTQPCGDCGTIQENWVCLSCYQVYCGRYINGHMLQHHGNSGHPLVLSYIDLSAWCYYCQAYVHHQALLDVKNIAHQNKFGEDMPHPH

[4] = species on record: Homo sapiens; assay: Inhibition of HDAC in human HCT116 cells assessed as increase in acetylated histone H4 level after 24 hrs by Western blot analysis; format: cell-based
Outline: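 HCT116 cells treated at 1 and 5 μM for 24 h; DMSO-volume control. PBS-washed, RIPA-lysed on ice 30 min, centrifuged 12000 × g 15 min at 4 °C. 30 μg protein separated by SDS-PAGE, blotted to PVDF, blocked 5% BSA 2 h. Incubated with acetyl-histone H3 or H4 primary antibody overnight at 4 °C, then secondary antibody; infrared imaging.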

[5] = molecular target: Nicotinamide phosphoribosyltransferase (Homo sapiens, UniProt P43490); assay: Inhibition of human recombinant NAMPT using NAM as substrate preincubated for 5 mins followed by substrate addition measured after 15 mins by fluorescence assay
Chain of Nicotinamide phosphoribosyltransferase (P43490 whole entry): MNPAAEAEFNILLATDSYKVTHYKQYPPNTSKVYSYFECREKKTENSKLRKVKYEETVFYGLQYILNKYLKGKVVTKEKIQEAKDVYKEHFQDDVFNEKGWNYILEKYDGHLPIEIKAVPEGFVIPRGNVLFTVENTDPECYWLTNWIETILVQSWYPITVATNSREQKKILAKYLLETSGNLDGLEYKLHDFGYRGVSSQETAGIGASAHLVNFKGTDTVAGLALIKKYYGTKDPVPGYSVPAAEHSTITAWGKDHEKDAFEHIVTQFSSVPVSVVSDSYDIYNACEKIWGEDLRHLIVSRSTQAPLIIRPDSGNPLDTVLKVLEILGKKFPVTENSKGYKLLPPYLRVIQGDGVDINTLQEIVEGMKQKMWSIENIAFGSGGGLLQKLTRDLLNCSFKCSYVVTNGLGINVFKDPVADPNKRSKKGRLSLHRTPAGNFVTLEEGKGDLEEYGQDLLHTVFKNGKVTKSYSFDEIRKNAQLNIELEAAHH

[6] = test system: HepG2; assay: cells; format: functional, cell-based; details: Homo sapiens, HepG2, 72 h
[7] = test system: HCT-116; assay: Induction of apoptosis in human HCT116 cells assessed as early apoptotic cells at 5 uM after 72 hrs in presence of autophagy inhibitor wortmannin by Annexin V-FITC/propidium iodide staining-based flow cytometric analysis (reference value: 7.82%); format: functional

Cmax [2]: 745 ng/mL
IC50 [3]: > 100 µM
IC50 [5]: 0.031 µM
IC50 [6]: 4.5 µM
SMILES: Nc1ccccc1NC(=O)c1ccc(Cn2cc(-c3ccc(C(=O)NCc4cccnc4)cc3)nn2)cc1
Activity [1]: 39%
inhibition [4]: Active
Activity [7]: 12.46%
